{"source": "ChEMBL document CHEMBL1140127", "about": "“Enantiomeric propanolamines as selective N-methyl-D-aspartate 2B receptor antagonists” (J Med Chem, 2008)", "key": {"[1]": {"experiment": "Inhibition of L-type calcium channel"}, "[2]": {"molecular_target": "Glutamate NMDA receptor; Grin1/Grin2c (Rattus norvegicus) (UniProt P35439+Q00961)", "experiment": "Inhibition of rat recombinant NR1/NR2C receptor expressed in Xenopus oocytes assessed as inhibition of glutamate and glycine-induced evoked current at 3uM by two electrode voltage clamp method", "assay_type": "cell-based", "details": "Oocyte"}, "Rattus norvegicus": {"system": "Rattus norvegicus", "experiment": "Effect on locomotor activity in Sprague-Dawley rat at 300 mg/kg, ip", "assay_type": "functional, organism-based", "set-up": "dose 300 mg/kg", "summary_of_the_method": "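Sprague–Dawley rats, 100–200 g, habituated to the room for ≥30 min. Basal activity recorded for 1 h in infrared photobeam activity chambers. Animals then dosed ip and returned to the chamber for 2 h; total horizontal activity recorded. Daily controls were vehicle (negative) and 0.3 mg/kg MK-801 ip in saline (positive). ANOVA with Dunnett's post hoc test.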"}, "Plasma": {"system": "Plasma", "experiment": "Half life in rat plasma at 30 mg/kg, ip by LC-MS/MS analysis", "assay_type": "ADME, organism-based", "set-up": "dose 30 mg/kg, route intraperitoneal", "details": "in vivo", "summary_of_the_method": "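Fasted rats (n = 3 per dose) given 30 mg/kg ip in 2% dimethyl acetamide/98% 5% hydroxypropyl cyclodextrin. Plasma sampled at several time points up to 240 min and extracted with 5 volumes of cold acetonitrile. Parent compound measured by LC-MS/MS (MRM) against a standard curve to give plasma t1/2.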"}}, "note": "The source made the active and inactive calls. The rule behind the calls is not given here.", "data": [{"smiles": "CS(=O)(=O)Nc1ccc(OC[C@@H](O)CNCCc2ccc(Cl)c(Cl)c2)cc1", "values": [{"measurement": "IC50", "setting": "[1]", "result": "> 5", "unit": "µM"}, {"measurement": "Activity", "setting": "[2]", "result": "inactive"}, {"measurement": "Activity", "setting": "Rattus norvegicus", "result": "inactive"}, {"measurement": "t1/2", "setting": "Plasma", "result": 1.1, "unit": "h"}]}]}
